Test results: ChEMBL document CHEMBL3352173, “Optimization of pyrrolamide topoisomerase II inhibitors toward identification of an antibacterial clinical candidate (AZD5099)” (J Med Chem, 2014)
pIC50: −log10 of the molar value. Converted amounts (≈) assume the structure as drawn.

How the values were obtained:
Haemophilus influenzae = experiment: Antimicrobial activity against Haemophilus influenzae by broth microdilution/CLSI method; format: functional; settings: Haemophilus influenzae; read-out: MIC
DNA gyrase subunit B = DNA gyrase subunit B (Staphylococcus aureus, UniProt P0A0K8); experiment: Inhibition of ATPase activity of Staphylococcus aureus GyrB
In short: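 IC50 was determined against S. aureus GyrB in the routine screening assay. The enzyme concentration limits resolution below 10 nM.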

Streptococcus pneumoniae = experiment: Antibacterial activity against Streptococcus pneumoniae by broth microdilution/CLSI method; format: functional; settings: Streptococcus pneumoniae; read-out: MIC
Streptococcus pyogenes = experiment: Antimicrobial activity against Streptococcus pyogenes by broth microdilution/CLSI method; format: functional
Staphylococcus aureus [1] = experiment: Antimicrobial activity against methicillin-sensitive Staphylococcus aureus by broth microdilution/CLSI method; format: functional; settings: Staphylococcus aureus; read-out: MIC
Moraxella catarrhalis = experiment: Antimicrobial activity against Moraxella catarrhalis by broth microdilution/CLSI method; format: functional; settings: Moraxella catarrhalis; read-out: MIC
Escherichia coli [2] = experiment: Antimicrobial activity against wild-type Escherichia coli Eco523 by broth microdilution/CLSI method; format: functional; settings: Escherichia coli, Eco523; read-out: MIC
Escherichia coli [3] = experiment: Antimicrobial activity against Escherichia coli tolC- by broth microdilution/CLSI method; format: functional; settings: Escherichia coli; read-out: MIC
[4] = Octanol-phosphate buffer distribution coefficient, log D of the compound at pH 7.4 by shake flask method; format: physicochemical
[5] = Percentage unbound in human plasma; format: ADME, cell-free
[6] = Solubility of the compound; format: physicochemical
[7] = Ratio of MIC for methicillin, quinolone-resistant Staphylococcus aureus to fraction unbound in human plasma; format: ADME
[8] = Clearance in rat at 10 mg/kg, iv; format: ADME, organism-based; set-up: dose 10 mg/kg, route intravenous; settings: in vivo
Staphylococcus aureus [9] = experiment: Antimicrobial activity against methicillin, quinolone-resistant Staphylococcus aureus by broth microdilution/CLSI method; format: functional; settings: Staphylococcus aureus; read-out: MIC

DNA gyrase subunit B, sequence (P0A0K8 whole entry): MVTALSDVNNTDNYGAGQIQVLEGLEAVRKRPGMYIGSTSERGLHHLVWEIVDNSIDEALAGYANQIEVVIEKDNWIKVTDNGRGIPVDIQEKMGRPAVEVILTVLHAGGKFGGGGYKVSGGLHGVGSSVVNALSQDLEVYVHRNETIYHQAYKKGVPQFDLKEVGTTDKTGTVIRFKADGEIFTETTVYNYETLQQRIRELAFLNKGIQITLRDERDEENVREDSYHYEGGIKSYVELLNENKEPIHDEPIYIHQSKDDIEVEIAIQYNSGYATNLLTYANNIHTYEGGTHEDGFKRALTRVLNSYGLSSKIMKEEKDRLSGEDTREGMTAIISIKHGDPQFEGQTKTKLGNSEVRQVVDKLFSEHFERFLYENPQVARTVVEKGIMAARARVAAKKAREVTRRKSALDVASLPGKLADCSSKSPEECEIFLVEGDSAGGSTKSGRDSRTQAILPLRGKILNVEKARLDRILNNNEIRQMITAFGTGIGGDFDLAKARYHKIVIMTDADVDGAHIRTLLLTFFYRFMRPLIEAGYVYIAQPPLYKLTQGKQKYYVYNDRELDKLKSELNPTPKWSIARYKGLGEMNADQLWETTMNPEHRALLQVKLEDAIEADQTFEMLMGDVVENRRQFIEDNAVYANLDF

## CO[C@H]1CN(c2nc(C(=O)NC3COC(C)(C)OC3)c(C(=O)O)s2)CC[C@H]1NC(=O)c1[nH]c(C)c(Cl)c1Cl
Haemophilus influenzae
  MIC: 0.16 mg/L (≈ 0.271 µM)
DNA gyrase subunit B
  pIC50: > 8.00
Streptococcus pneumoniae
  MIC: 0.016 mg/L (≈ 0.0271 µM)
Streptococcus pyogenes
  MIC: 0.016 mg/L (≈ 0.0271 µM)
Staphylococcus aureus [1]
  MIC: < 0.06 mg/L
Moraxella catarrhalis
  MIC: 0.008 mg/L (≈ 0.0135 µM)
Escherichia coli [2]
  MIC: 14 mg/L (≈ 23.7 µM)
Escherichia coli [3]
  MIC: 0.76 mg/L (≈ 1.29 µM)
[4]
  logD: 1.2
[5]
  fraction unbound: 0.036
[6]
  solubility: > 1000 µM
[7]
  Ratio: < 1.8
[8]
  clearance: 2.28 L/h/kg

## CO[C@H]1CN(c2nc(C(N)=O)c(C(=O)O)s2)CC[C@H]1NC(=O)c1[nH]c(C)c(Cl)c1Cl
Haemophilus influenzae
  MIC: 0.16 mg/L (≈ 0.336 µM)
DNA gyrase subunit B
  pIC50: > 8.00
Streptococcus pneumoniae
  MIC: 0.039 mg/L (≈ 0.0819 µM)
Streptococcus pyogenes
  MIC: 0.039 mg/L (≈ 0.0819 µM)
Staphylococcus aureus [1]
  MIC: 0.5 mg/L (≈ 1.05 µM)
Staphylococcus aureus [9]
  MIC: 0.5 mg/L (≈ 1.05 µM)
Moraxella catarrhalis
  MIC: 0.02 mg/L (≈ 0.042 µM)
Escherichia coli [2]
  MIC: > 8 mg/L
Escherichia coli [3]
  MIC: 0.32 mg/L (≈ 0.672 µM)
[4]
  logD: 0.85
[5]
  fraction unbound: 0.043
[6]
  solubility: 280 µM (≈ 133 µg/mL)
[7]
  Ratio: 12

## CO[C@H]1CN(c2nc(C(=O)NN3CCOCC3)c(C(=O)O)s2)CC[C@H]1NC(=O)c1[nH]c(C)c(Cl)c1Cl
Haemophilus influenzae
  MIC: 1.4 mg/L (≈ 2.49 µM)
DNA gyrase subunit B
  pIC50: > 8.00
Streptococcus pneumoniae
  MIC: 0.25 mg/L (≈ 0.445 µM)
Streptococcus pyogenes
  MIC: 0.25 mg/L (≈ 0.445 µM)
Staphylococcus aureus [1]
  MIC: 2 mg/L (≈ 3.56 µM)
Staphylococcus aureus [9]
  MIC: 4 mg/L (≈ 7.12 µM)
Moraxella catarrhalis
  MIC: 0.35 mg/L (≈ 0.623 µM)
Escherichia coli [2]
  MIC: > 64 mg/L
Escherichia coli [3]
  MIC: 1 mg/L (≈ 1.78 µM)
[4]
  logD: -0.15
[5]
  fraction unbound: 0.071
[6]
  solubility: > 1000 µM
[7]
  Ratio: 56

## CO[C@H]1CN(c2nc(-c3ncc[nH]3)c(C(=O)O)s2)CC[C@H]1NC(=O)c1[nH]c(C)c(Cl)c1Cl
Haemophilus influenzae
  MIC: 1 mg/L (≈ 2 µM)
DNA gyrase subunit B
  pIC50: > 8.00
Streptococcus pneumoniae
  MIC: < 0.06 mg/L
Streptococcus pyogenes
  MIC: 0.08 mg/L (≈ 0.16 µM)
Staphylococcus aureus [1]
  MIC: 0.63 mg/L (≈ 1.26 µM)
Staphylococcus aureus [9]
  MIC: 1 mg/L (≈ 2 µM)
Moraxella catarrhalis
  MIC: < 0.06 mg/L
Escherichia coli [2]
  MIC: > 64 mg/L
Escherichia coli [3]
  MIC: < 0.06 mg/L
[4]
  logD: > 2.5
[5]
  fraction unbound: < 0.01
[6]
  solubility: < 1 µM
[7]
  Ratio: 100

## COc1ccnc(-c2nc(N3CC[C@@H](NC(=O)c4[nH]c(C)c(Cl)c4Cl)[C@@H](OC)C3)sc2C(=O)O)n1
Haemophilus influenzae
  MIC: 0.25 mg/L (≈ 0.462 µM)
DNA gyrase subunit B
  pIC50: > 8.00
Streptococcus pneumoniae
  MIC: < 0.06 mg/L
Streptococcus pyogenes
  MIC: < 0.06 mg/L
Staphylococcus aureus [1]
  MIC: < 0.06 mg/L
Moraxella catarrhalis
  MIC: < 0.06 mg/L
Escherichia coli [2]
  MIC: 16 mg/L (≈ 29.6 µM)
[5]
  fraction unbound: 0.036
[7]
  Ratio: 1.75
[8]
  clearance: 0.378 L/h/kg

## CO[C@H]1CN(c2nc(-c3nccs3)c(C(=O)O)s2)CC[C@H]1NC(=O)c1[nH]c(C)c(Cl)c1Cl
Haemophilus influenzae
  MIC: 0.13 mg/L (≈ 0.252 µM)
DNA gyrase subunit B
  pIC50: > 8.01
Streptococcus pneumoniae
  MIC: < 0.06 mg/L
Streptococcus pyogenes
  MIC: < 0.06 mg/L
Staphylococcus aureus [1]
  MIC: < 0.06 mg/L
Moraxella catarrhalis
  MIC: < 0.06 mg/L
Escherichia coli [2]
  MIC: 8 mg/L (≈ 15.5 µM)
Escherichia coli [3]
  MIC: 0.13 mg/L (≈ 0.252 µM)
[4]
  logD: 3.6
[5]
  fraction unbound: < 0.01
[6]
  solubility: 16 µM (≈ 8.26 µg/mL)
[7]
  Ratio: < 6.3

## CO[C@H]1CN(c2nc(C(=O)NCCN3CCCC3=O)c(C(=O)O)s2)CC[C@H]1NC(=O)c1[nH]c(C)c(Cl)c1Cl
Haemophilus influenzae
  MIC: 0.5 mg/L (≈ 0.851 µM)
DNA gyrase subunit B
  pIC50: > 8.00
Streptococcus pneumoniae
  MIC: < 0.06 mg/L
Streptococcus pyogenes
  MIC: < 0.06 mg/L
Staphylococcus aureus [1]
  MIC: 0.35 mg/L (≈ 0.596 µM)
Staphylococcus aureus [9]
  MIC: 1.4 mg/L (≈ 2.38 µM)
Moraxella catarrhalis
  MIC: < 0.063 mg/L
Escherichia coli [2]
  MIC: 64 mg/L (≈ 109 µM)
Escherichia coli [3]
  MIC: 0.71 mg/L (≈ 1.21 µM)
[5]
  fraction unbound: 0.076
[6]
  solubility: 870 µM (≈ 511 µg/mL)
[7]
  Ratio: 18

## CO[C@H]1CN(c2nc(C(=O)NCCN3CCOCC3)c(C(=O)O)s2)CC[C@H]1NC(=O)c1[nH]c(C)c(Cl)c1Cl
Haemophilus influenzae
  MIC: 0.25 mg/L (≈ 0.424 µM)
DNA gyrase subunit B
  pIC50: > 8.00
Streptococcus pneumoniae
  MIC: 0.031 mg/L (≈ 0.0526 µM)
Streptococcus pyogenes
  MIC: 0.031 mg/L (≈ 0.0526 µM)
Staphylococcus aureus [1]
  MIC: 0.25 mg/L (≈ 0.424 µM)
Staphylococcus aureus [9]
  MIC: 0.5 mg/L (≈ 0.848 µM)
Moraxella catarrhalis
  MIC: 0.031 mg/L (≈ 0.0526 µM)
Escherichia coli [2]
  MIC: > 8 mg/L
Escherichia coli [3]
  MIC: 0.25 mg/L (≈ 0.424 µM)
[4]
  logD: 1
[5]
  fraction unbound: 0.054
[6]
  solubility: > 1000 µM
[7]
  Ratio: 9.2

## CO[C@H]1CN(c2nc(-c3cncc(NCCN4CCN(C)CC4)n3)c(C(=O)O)s2)CC[C@H]1NC(=O)c1[nH]c(C)c(Cl)c1Cl
Haemophilus influenzae
  MIC: 1 mg/L (≈ 1.53 µM)
DNA gyrase subunit B
  pIC50: 8.92
Streptococcus pneumoniae
  MIC: 0.011 mg/L (≈ 0.0169 µM)
Streptococcus pyogenes
  MIC: 0.031 mg/L (≈ 0.0475 µM)
Staphylococcus aureus [1]
  MIC: 0.25 mg/L (≈ 0.383 µM)
Staphylococcus aureus [9]
  MIC: 0.58 mg/L (≈ 0.889 µM)
Escherichia coli [2]
  MIC: 46 mg/L (≈ 70.5 µM)
Escherichia coli [3]
  MIC: 0.51 mg/L (≈ 0.781 µM)
[4]
  logD: 2
[5]
  fraction unbound: 0.027
[6]
  solubility: 36 µM (≈ 23.5 µg/mL)
[7]
  Ratio: 21

## CO[C@H]1CN(c2nc(C(F)F)c(C(=O)O)s2)CC[C@H]1NC(=O)c1[nH]c(C)c(Cl)c1Cl
Haemophilus influenzae
  MIC: 1 mg/L (≈ 2.07 µM)
DNA gyrase subunit B
  pIC50: > 8.00
Streptococcus pneumoniae
  MIC: 0.063 mg/L (≈ 0.13 µM)
Streptococcus pyogenes
  MIC: 0.13 mg/L (≈ 0.269 µM)
Staphylococcus aureus [1]
  MIC: 2 mg/L (≈ 4.14 µM)
Staphylococcus aureus [9]
  MIC: 2 mg/L (≈ 4.14 µM)
Moraxella catarrhalis
  MIC: 0.063 mg/L (≈ 0.13 µM)
Escherichia coli [2]
  MIC: > 8 mg/L
Escherichia coli [3]
  MIC: 0.5 mg/L (≈ 1.03 µM)
[4]
  logD: 0.52
[6]
  solubility: 690 µM (≈ 333 µg/mL)
[8]
  clearance: 4.2 L/h/kg

## COc1cc(OC)nc(-c2nc(N3CC[C@@H](NC(=O)c4[nH]c(C)c(Cl)c4Cl)[C@@H](OC)C3)sc2C(=O)O)n1
Haemophilus influenzae
  MIC: 0.25 mg/L (≈ 0.437 µM)
DNA gyrase subunit B
  pIC50: > 8.00
Streptococcus pneumoniae
  MIC: 0.016 mg/L (≈ 0.028 µM)
Streptococcus pyogenes
  MIC: 0.016 mg/L (≈ 0.028 µM)
Staphylococcus aureus [1]
  MIC: 0.025 mg/L (≈ 0.0437 µM)
Staphylococcus aureus [9]
  MIC: 0.05 mg/L (≈ 0.0875 µM)
Moraxella catarrhalis
  MIC: 0.016 mg/L (≈ 0.028 µM)
Escherichia coli [2]
  MIC: 32 mg/L (≈ 56 µM)
Escherichia coli [3]
  MIC: 1 mg/L (≈ 1.75 µM)
[4]
  logD: 1.7
[5]
  fraction unbound: 0.036
[7]
  Ratio: 1.4
[8]
  clearance: 0.378 L/h/kg
